Source: PubChem BioAssay (several laboratories)
Calpain2 inh: inhibitors of pig calpain II; inhibition, % at 16 µM; hit rate 0.37% among 220,000; purified calpain II, fluorogenic peptide substrate, 30 min;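 active = inhibition above about 50%, limit read from the data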
Biofilm kill mix: mixtures killing C. albicans biofilm; C. albicans biofilm persisters + clotrimazole, fluorescence viability; primary screen in compound mixtures of four per well; inhibition, % at 7.6 µM; hit rate 0.02% among 120,000;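 active = inhibition above 30.3% in the primary screen of four-compound pools, then above 30% when the compound was retested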;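 note: compounds exposed to preformed 24 h biofilms for 48 h; 0% = untreated biofilm control and 100% = clotrimazole plus chlorhexidine kill blank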
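Probe or stimulus – Clotrimazole 50 µg/mL co-treatment · System – C. albicans biofilms · Schedule – 24 h biofilm formation, then 48 h compound exposure, 37 °C · Evaluation – percent inhibition of biofilm viability · Technique – 2-h Alamar Blue fluorescence, 535/590 nm excitation/emission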
Mcl1-Noxa inh: Mcl-1/Noxa interaction inhibition. Q07820. TR-FRET Mcl-1/Noxa peptide binding, 2 h. inhibition, % at 21.7 µM. hit rate 1.5% among 220,000;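 active = compounds that cut the protein-peptide binding signal by more than 50% relative to plate controls in a single-dose test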;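 note: His-tagged Mcl-1 with rhodamine Noxa BH3 peptide and terbium anti-His antibody; 0% = Mcl-1 plus Noxa peptide wells and 100% = peptide-only wells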
Target sequence (Q07820 whole entry, looked up): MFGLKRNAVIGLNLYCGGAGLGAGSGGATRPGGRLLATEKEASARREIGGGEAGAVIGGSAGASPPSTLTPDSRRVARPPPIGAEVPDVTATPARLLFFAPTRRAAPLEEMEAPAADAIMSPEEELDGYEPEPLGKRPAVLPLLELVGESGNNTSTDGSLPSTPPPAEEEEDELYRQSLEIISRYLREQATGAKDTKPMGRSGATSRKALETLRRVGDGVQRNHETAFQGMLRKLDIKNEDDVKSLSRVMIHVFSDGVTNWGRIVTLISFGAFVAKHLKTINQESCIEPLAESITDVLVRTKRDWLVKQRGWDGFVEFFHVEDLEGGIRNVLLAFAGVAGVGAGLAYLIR
Mcl1 Bid PPI: Mcl-1/Bid interaction inhibition. TR-FRET Mcl-1/Bid-Dy647 peptide binding, 1536-well. hit rate 0.97% among 220,000. inhibition, % at 21.7 µM. Q07820;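 active = compounds that cut the binding signal by more than half at the single screening dose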;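 note: His-tagged Mcl-1 with europium anti-His antibody binding Bid BH3 peptide; 0% = Mcl-1 plus peptide wells and 100% = peptide-only wells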
Mcl-1 Bim block: human Bim-Mcl-1 interaction inhibition; Q07820; AID 1009; inhibition, % at 10 µM; hit rate 0.1% among 190,000; Bead-based flow cytometry, Bim peptide-Mcl-1 binding; in the data active = inhibition above about 40%;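 note: 0% = no compound tracer wells and 100% = peptide blocker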
Arbovirus anti: blocks arbovirus infection | arbovirus infection cell-based antiviral screen | inhibition, % at 10 µM | hit rate 0.37% among 200,000 | AID 1251; in the data active = inhibition above about 30%
* marks the source's active call; other numbers are inactive results; i = inactive; nt = no result given. Rows were chosen to be rich in hits. Some 2.8% of all compounds tested hit in one or more screens of this group.

SMILES	Calpain2 inh	Biofilm kill mix	Mcl1-Noxa inh	Mcl1 Bid PPI	Mcl-1 Bim block	Arbovirus anti
CC(/C=N/n1c(-c2cc(C)[nH]n2)n[nH]c1=S)=C\c1ccco1	26	11	44	-143	nt	nt
Cc1ccc(C(=O)NC(=S)Nc2ccc(NC(=O)c3cccs3)cc2)cc1[N+](=O)[O-]	16	6	42	52*	-6	-24
O=C(COc1ccccc1)N/N=C/c1ccc([N+](=O)[O-])o1	17	4	4	-22	-3	-17
CCOc1ccc(-c2cc(C(=O)OC)nc3c2c(=O)n(C)c(=O)n3C)cc1	-333	20	-15	-1	nt	nt
CCOc1cccc(CNc2ccc(O)cc2)c1OCc1ccc(Cl)cc1Cl	68*	nt	4	-13	-4	5
CN(C)S(=O)(=O)c1cccc(NC(=S)N/N=C/c2ccc(O)c(O)c2O)c1	-10	18	108*	-99	nt	nt
O=C(c1ccco1)[C@@H]1[C@@H]2C(=O)N(c3ccc(F)cc3)C(=O)[C@@H]2[C@H]2C=Cc3ccccc3N21	-64	27	73*	24	5	0
CCCCCC#CCC#CCC#CCC#CCCCC(=O)O	32	13	103*	100*	0	24
CCc1cccc(C)c1NC(=O)CO/N=C(\N)CC(=O)NC1CCCCC1	-2	6	4	-17	-1	-4
CCC1=NN2C(=N)/C(=C\c3ccc(OCc4cc(=O)n5nc(CC)sc5n4)c(OC)c3)C(=O)N=C2S1	-47	10	94*	-66	2	0
CC(C)(C)c1ccc(OCC(=O)Nc2ccc3c4c(cccc24)C(=O)NC3=O)cc1	-170	11	3	-25	1	-24
Cc1cc(C(=O)OCC(=O)NCc2ccc(Cl)cc2)c(C)o1	1	18	-23	-27	0	-5
CC(NC(=O)Cn1cnc2c1c(=O)n(C)c(=O)n2C)c1ccccc1 (stereo not drawn)	-5	nt	20	94*	1	-5
C=CCNC(=S)N/N=C/c1ccc(C)cc1C	38	3	17	-41	0	12
CS(=O)(=O)Nc1ccc(C(=O)N2CCc3ccccc3C2)cc1	10	-5	-6	-33	0	9
CCSc1nc(-c2cccnc2)ccc1C#N	-46	10	-5	-13	0	8
Cc1ccc(-c2ccc(/C=C3/NC(=O)NC3=O)o2)cc1[N+](=O)[O-]	-70	22	77*	73*	2	-32
O=C(NCc1ccco1)c1cc2ccc(O)cc2oc1=O	i	nt	56*	-75	0	9
COc1cc(S(=O)(=O)Nc2cccc(C)c2)ccc1NC(=O)c1ccncc1	19	15	12	95*	-4	-15
Cc1nc(NCCN2CCOCC2)c2nnn(Cc3ccccc3Cl)c2n1	-14	nt	10	1	0	-3
COc1ccc(Cn2c(-c3ccc(Br)cc3)c[n+]3ccccc23)cc1	-29	19	6	-4	-14	9
N#Cc1c(N2C(=O)Nc3ccccc3N2O)sc2c1CCCCCC2	-13	-19	8	-6	-5	35*
CCOc1cc(S(=O)(=O)Nc2ccc(Cl)cn2)ccc1F	23	nt	15	2	0	-3
O=C(Nc1ccc(F)cc1)Nc1csc2ccccc12	-8	31	19	-25	nt	nt
O=C(CCS(=O)(=O)c1ccc(Cl)cc1)NCCc1c[nH]c2ccccc12	-25	4	16	-35	0	-9
SMILES	Calpain2 inh	Biofilm kill mix	Mcl1-Noxa inh	Mcl1 Bid PPI	Mcl-1 Bim block	Arbovirus anti
Cc1nnc(Sc2c(N)n(C)c(=O)[nH]c2=O)s1	-2	nt	19	100*	-1	1
COC(=O)c1ccc(CSc2nnc(NCc3ccccc3)s2)o1	33	nt	3	-8	-3	-4
CCN(CC)c1ccc(N2C(=O)C3CCCCC3C2=O)cc1[N+](=O)[O-] (stereo not drawn)	26	19	3	-23	-1	6
O=C(COc1ccc2c(c1)CCC2)N1CCc2ccccc21	-16	nt	49	90*	2	-9
CCOC(=O)CSc1nnc(-c2ccc(OC)cc2)n1CC	12	nt	1	-16	0	4
COc1cccc2c1C(=O)c1c(O)c3c(c(O)c1C2=O)C[C@@](O)(C(=O)CO)C[C@@H]3O[C@H]1C[C@H](N)[C@H](O)[C@H](C)O1	-53	17	60*	10	34	-27
CCN(CC)C(=O)CSc1nc2ccc(NC(=O)CSc3nnc(N)s3)cc2s1	-212	nt	44	-55	-3	2
COc1ccc(OCCNC(=O)c2ccccc2OCC(=O)N2CCCCC2)cc1	3	nt	-13	-7	68*	-2
CCOC(=O)CSc1n[nH]c(=S)s1	7	3	1	-19	nt	nt
